The list is not random: actives were taken first. Their share in the collection is about 2%.
HGIII-sPLA2 inh: Inhibits HGIII-sPLA2 liposome hydrolysis, primary screen; 0.56% of 370,000 active; Q9NZ20; inhibition, % at 12.2 µM; QFRET BODIPY PC-A2 liposome hydrolysis, fluorescence;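 active = inhibition above mean plus 3 SD of compounds lying within the high and low control bounds, cut at about 19% in these data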;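 also: 0% = median of test compound wells and 100% = no enzyme DMSO wells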
Target sequence (Q9NZ20 whole entry, looked up): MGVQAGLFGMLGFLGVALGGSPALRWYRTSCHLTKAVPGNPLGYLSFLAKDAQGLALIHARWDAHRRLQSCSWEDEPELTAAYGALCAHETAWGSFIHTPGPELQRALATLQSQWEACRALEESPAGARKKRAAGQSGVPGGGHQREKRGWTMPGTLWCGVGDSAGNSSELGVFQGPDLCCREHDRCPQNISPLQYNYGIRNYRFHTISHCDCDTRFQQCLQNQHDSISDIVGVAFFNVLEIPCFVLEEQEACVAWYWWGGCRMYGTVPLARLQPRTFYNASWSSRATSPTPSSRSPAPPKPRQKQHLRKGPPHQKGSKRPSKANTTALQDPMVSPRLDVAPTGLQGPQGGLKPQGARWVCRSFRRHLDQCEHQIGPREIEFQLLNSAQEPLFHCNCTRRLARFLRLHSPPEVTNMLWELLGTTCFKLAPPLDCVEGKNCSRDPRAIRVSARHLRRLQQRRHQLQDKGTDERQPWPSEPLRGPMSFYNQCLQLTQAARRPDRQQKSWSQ
NSD2 inh: inhibitors of human histone methyltransferase NSD2; AID 743445; inhibition, % at 12.5 µM; 0.54% of 310,000 active; NSD2 peptide methylation, AlphaScreen, 120 min; O96028; in the data active = inhibition above about 50%
SR-BI HDL uptake: inhibitors of mouse SR-BI mediated HDL lipid uptake | Q61009 | ldlA[mSR-BI] CHO cells, DiI-HDL uptake fluorescence, 3 h | inhibition, % at 12.5 µM | 0.96% of 320,000 active | AID 488896;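 active = mean replicate inhibition of at least 70% and a set share of replicates each scoring 70 or more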;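 also: 0% = median of neutral control wells and 100% = median of positive control wells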
SR-BI DiI-HDL act: activators of SR-BI mediated HDL lipid uptake | activation, % at 12.5 µM | CHO ldlA[mSR-BI] cells, DiI-HDL uptake fluorescence, 3 h; 100 = double the neutral-control signal | 0.096% of 320,000 active;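 active = mean replicate activation of at least 60% and every replicate at or above 60%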;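 also: 0% = median plate neutral-control signal and 100% = twice that signal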
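system = CHO ldlA[mSR-BI] cells, LDL receptor-null, SR-BI overexpressing | medium = Ham's F12 with 0.5% BSA, HEPES 25 mM, pH 7.4 | probe or stimulus = DiI-HDL 10 µg/mL | compound dosing = single-point compound dose | incubation = compound exposure 3 h, 37 °C | technique = DiI fluorescence, bottom read | read-out = cell-associated DiI fluorescence as measure of HDL uptake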
Xi reactivation: reactivates the inactive X chromosome in mouse fibroblasts; 0.055% of 360,000 active; XiGFP mouse fibroblasts, % GFP-positive cells imaging, 3 d; cells co-treated with 5-aza-dC sensitizer; scaled so ellipticine positive control = 100%; activation, % at 7.58 µM;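 active = mean normalized replicate activation at least 10% and every replicate at or above 10%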;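 also: 0% = median of on-plate neutral control wells and 100% = ellipticine 6 µM median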
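Material: XiGFP fibroblasts, SV40-immortalized. Buffer or medium: DMEM plus 5-aza-dC sensitizer. Compound: single concentration per compound, delivered by pin transfer. Times: 3 days compound exposure. Controls: ellipticine 6 µM.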
ARNT-TACC3 inh: disrupts binding between human ARNT and TACC3; Q9Y6A5; AlphaScreen His-ARNT PAS-B/GST-TACC3 binding, luminescence; TACC3 fragment carries E629A point mutation; inhibition, % at 9.99 µM; 0.66% of 390,000 active; AID 623870;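 active = mean inhibition of replicates at least 50% and at least half of replicates each reaching 50%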;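 also: 0% = complete ARNT plus TACC3 wells and 100% = ARNT alone without TACC3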
Numbers without * were called inactive; . = no result shown.

SMILES	HGIII-sPLA2 inh	NSD2 inh	SR-BI HDL uptake	SR-BI DiI-HDL act	Xi reactivation	ARNT-TACC3 inh
COc1ccc(O)c(/C=N/Nc2nc(Nc3ccccc3)nc(-n3nc(C)cc3C)n2)c1	-5	1	22	-22	.	-3
O=C(Nc1ccc(F)cc1F)Nc1csc2ccccc12	11	-2	.	.	0	.
C[C@@H]1CN([C@H](C)CO)C(=O)c2cc(NC(=O)C3CC3)ccc2O[C@H]1CN(C)C(=O)Nc1ccccc1	.	.	.	.	0	-19
CC1C(=O)C(C)C(c2cc(Br)ccc2O)NC1c1cc(Br)ccc1O (centres undefined)	-21	1	83*	-83	0	3
COc1ccc(-c2csc(C3=C(O)CN(Cc4ccc(Cl)cc4)C3=N)n2)cc1OC	-2	-2	87*	-87	.	1
O=C(O)C(c1ccccc1)N1C(=O)/C(=C/c2cccs2)SC1=S (centres undefined)	-6	7	.	.	0	65*
COCc1cn(CC[C@H]2CC[C@H](NC(=O)c3ccncc3)[C@@H](CO)O2)nn1	.	.	.	.	0	-15
COCCNc1ccc([N+](=O)[O-])cc1C(=O)NC1CCCc2ccccc21 (centres undefined)	4	4	79*	-79	0	.
CN(C)C(=O)[C@@]1(Cc2ccccc2N=[N+]=[N-])N=C(c2ccc(OCCCO)cc2)O[C@H]1c1ccccc1	.	.	.	.	.	3
O=C1c2cccc(NCCNCCO)c2C(=O)c2cccc(NCCNCCO)c21	30*	.	0	0	0	47*
CC(=NNc1nc2ccccc2s1)c1ncccn1	-4	2	14	-14	7	63*
CC(=O)Nc1cc2c3c(cccc3c1)-c1ccccc1-2	-5	-5	33	-33	100*	.
CC1CCN(S(=O)(=O)c2ccc3c(c2)oc(=O)n3CC(=O)N2c3ccccc3CC2C)CC1 (centres undefined)	0	.	73*	-73	0	-5
COc1ccc(NS(=O)(=O)c2ccc(O)c(NC(=O)c3cc4c(C)nn(-c5ccc(F)cc5)c4s3)c2)cc1	.	-1	77*	-77	.	-27
O=C(N/N=C/c1c[nH]c2ccccc12)c1cc(-c2ccc3ccccc3c2)n[nH]1	-2	0	73*	-73	0	14
C[C@@H]1CN([C@@H](C)CO)C(=O)c2cccc(NC(=O)Nc3ccccc3)c2O[C@@H]1CN(C)S(C)(=O)=O	.	.	.	.	0	-5
CCN1CCN(c2cc(C(C)C)nc3c(-c4ccccc4)c(C)nn23)CC1	-4	-9	.	.	0	.
O=C(N/N=C\c1ccc([N+](=O)[O-])o1)c1cncc(Br)c1	4	0	10	-10	0	33
CC1=NN(C(N)=S)C(=O)C1N=Nc1ccccc1O (centres undefined)	3	0	-1	1	0	76*
Cc1ccc(S(=O)(=O)N2CCCCC2)cc1NC(=O)c1cc(=O)[nH]c2ccccc12	6	-2	-8	8	0	2
COc1cc(NC(=O)c2cc3c(C)nc4ccccc4c3o2)cc(OC)c1OC	0	.	73*	-73	0	42
COc1ccc(N2CCN(C(=O)c3cc4c(C)nc5ccccc5c4o3)CC2)cc1	-2	11	-53	53	0	13
O=C(c1ccc(F)cc1)N1CC(=O)N2[C@H](CO)[C@@H](c3ccc(C#CC4CCCC4)cc3)[C@@H]2C1	.	.	.	.	1	.
CCCCNc1c(-c2ccc(SC3CCCCC3)c(OC)c2)nc2ccc(Cl)cn12	-2	.	75*	-75	0	0
C=CCNc1nc(Nc2ccc([N+](=O)[O-])cc2)nc(N2CCCC2)n1	-3	2	76*	-76	0	.
CNC(=S)N/N=C/c1ccc(-c2cccc(C(=O)O)c2)o1	6	3	.	.	0	7
CC(=O)COC(=O)c1cccc(N2C(=O)C3C4C=CC(C4)C3C2=O)c1 (centres undefined)	-4	.	0	0	0	-18
Nc1c(C(=O)NCC2CCCO2)c2nc3ccccc3nc2n1-c1ccccc1 (centres undefined)	-7	-19	14	-14	.	-4
CC(=O)NC[C@H]1[C@H](c2ccc(-c3ccccc3)cc2)[C@@H](CO)N1C(=O)C1CCC1	.	.	.	.	0	-9
COc1ccc(Nc2nc(-c3cccc([N+](=O)[O-])c3)nc3ccccc23)c(OC)c1	-3	-1	91*	-91	0	-1
